# Reference: the RNAGym collection of RNA variant scans (doi:10.1126/science.aae0568)
# Fewer inactive variants are shown than the library holds.
# B1: tRNA (parent)
# chain: GUUCCGUUGGCGUAAUGGUAACGCGUCUCCCUCCUAAGGAGAAGACUGCGGGUUCGAGUCCCGUACGGAACG
# Variants of: B1
# Assay: yeast fitness relative to wild type (ratio to wild type); higher = fitter; tRNA-Arg(CCU), competitive growth, 37 C, YPD
# Method in brief: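 Gene amplicons from the start population and from each of six end populations were read by 100-nucleotide paired-end sequencing. Those end populations came from pooled Saccharomyces cerevisiae strains carrying tRNA-Arg(CCU) gene variants at the native locus, competed in YPD at 37°C for 24 hours. Fitness relative to wild type was worked out from changes in genotype frequencies. Genotypes needed ≥ 100 starting reads, and estimates < 0.5 were set to 0.5.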
row,Variant,yeast fitness
1,C11U A45U A70C,1.06
2,C11U A45U C49G A65U,≤ 0.5
3,C11U A45U U53C,0.66
4,C11U A45U U54G,≤ 0.5
5,C11U A57C,0.622
6,C11U A57C C60U G67C,0.589
7,C11U A57C G63A,≤ 0.5
8,C11U A57G,0.816
9,C11U A57G A69U,0.718
10,C11U A57G C61A,≤ 0.5
11,C11U A57G C61U,≤ 0.5
12,C11U A57G U59C G67A,≤ 0.5
13,C11U A65C,0.933
14,C11U A65G,0.935
15,C11U A65G A70U,0.606
16,C11U A65U,0.923
17,C11U A65U A69C,0.588
18,C11U A65U A70G,0.696
19,C11U A65U C66A,≤ 0.5
20,C11U A65U G68C,0.592
21,C11U A69C A70U,0.814
22,C11U A69U,0.949
23,C11U A70C,0.898
24,C11U A70U,0.88

row,Variant,yeast fitness
1,C11U C22A C24G A36G G39C C55U C66U,≤ 0.5
2,C11U C22A C29G C33U,0.519
3,C11U C22A C29G C33U G56C,≤ 0.5
4,C11U C22G,0.875
5,C11U C22G A36G A65U,0.554
6,C11U C22G A37C A42G G44A,≤ 0.5
7,C11U C22G A40C G41A U47A U53C G67C,≤ 0.5
8,C11U C22G A42G U59C,≤ 0.5
9,C11U C22G A57G,0.586
10,C11U C22G A57U,≤ 0.5
11,C11U C22G A65G,0.731
12,C11U C22G A69C,0.653
13,C11U C22G A70U,0.722
14,C11U C22G C29G G41A U54A,≤ 0.5
15,C11U C22G C29G G41A U54A U64G,≤ 0.5
16,C11U C22G C33U,≤ 0.5
17,C11U C22G C62U A70C,≤ 0.5
18,C11U C22G G52C G56U,≤ 0.5
19,C11U C22G G58A C61U,0.608
20,C11U C22U,0.855
21,C11U C22U A40C,0.558
22,C11U C22U A57U,0.512
23,C11U C22U A57U A70C,≤ 0.5
24,C11U C22U C24U,0.56

row,Variant,yeast fitness
1,C11U C22U C24U G41A A65C,≤ 0.5
2,C11U C22U C29G C34U G48C A57G,≤ 0.5
3,C11U C22U C55U,0.681
4,C11U C22U G44C C62U,≤ 0.5
5,C11U C22U G48C U54G C55U,≤ 0.5
6,C11U C22U G58A C66U,0.532
7,C11U C22U G67A,0.586
8,C11U C24A A70U,≤ 0.5
9,C11U C24A C31U C33U A37U G48A G67A,≤ 0.5
10,C11U C24A C34U A37U G39C A40U G52A C55G,≤ 0.5
11,C11U C24G,0.614
12,C11U C24G A42G,≤ 0.5
13,C11U C24G A45C C60A G68U,≤ 0.5
14,C11U C24G A70U,0.557
15,C11U C24G C27G,≤ 0.5
16,C11U C24G C29U G50A G58C G63A C66U,≤ 0.5
17,C11U C24G C33A A40C A65U,0.641
18,C11U C24G C33A A40C G50C,≤ 0.5
19,C11U C24G C61A,0.569
20,C11U C24G C62G,≤ 0.5
21,C11U C24G G50U G63C G67A,≤ 0.5
22,C11U C24G G63C G67A,0.568
23,C11U C24G U47A,0.565
24,C11U C24U A45G C46G C55G,≤ 0.5

row,Variant,yeast fitness
1,C11U C24U C30U A57C G63C,≤ 0.5
2,C11U C24U C34G,≤ 0.5
3,C11U C24U C34G U64A,≤ 0.5
4,C11U C24U C34U C61U,≤ 0.5
5,C11U C24U C49A C62A,≤ 0.5
6,C11U C24U G44C C49A,≤ 0.5
7,C11U C24U G44C C49A A69C,≤ 0.5
8,C11U C24U U53A C66U,≤ 0.5
9,C11U C27A C29A A37U A45U,0.54
10,C11U C27A C46A A70U,≤ 0.5
11,C11U C27A G48A U53A C61U,≤ 0.5
12,C11U C27A G50A A69U,≤ 0.5
13,C11U C27A G51C G56C,≤ 0.5
14,C11U C27A G52A,≤ 0.5
15,C11U C27G,0.703
16,C11U C27G A42C G68A,≤ 0.5
17,C11U C27G C29G C49U G63C,≤ 0.5
18,C11U C27G C55U C66A,≤ 0.5
19,C11U C27G C62U A65U,≤ 0.5
20,C11U C27G G48C C49G,≤ 0.5
21,C11U C27U,0.906
22,C11U C27U A45C A57C,≤ 0.5
23,C11U C27U C29A C33G C66A,≤ 0.5
24,C11U C27U C31A A42G C49G G51A,≤ 0.5

row,Variant,yeast fitness
1,C11U C27U C31A U35C C60G A70C,≤ 0.5
2,C11U C27U C31U A36C G44C A45G G56C A70U,≤ 0.5
3,C11U C27U C31U A37G A42U G48C C49U,0.54
4,C11U C27U G52C C55G,≤ 0.5
5,C11U C27U U35C,0.635
6,C11U C29A,0.824
7,C11U C29A A57G,≤ 0.5
8,C11U C29A A57U C62U,≤ 0.5
9,C11U C29A A57U C62U A70U,≤ 0.5
10,C11U C29A C31G,≤ 0.5
11,C11U C29A U35C,≤ 0.5
12,C11U C29A U54A A70C,≤ 0.5
13,C11U C29G A36U C66A,≤ 0.5
14,C11U C29G A37C A42U,≤ 0.5
15,C11U C29G A37C A42U A57G,≤ 0.5
16,C11U C29G A37C A42U A57G C61U G67A,≤ 0.5
17,C11U C29G C31U,0.531
18,C11U C29G C31U A57U,≤ 0.5
19,C11U C29G C31U C34G A70C,0.534
20,C11U C29G C55G A57G,≤ 0.5
21,C11U C29U A45C C60G A65C,≤ 0.5
22,C11U C29U C60G A70G,≤ 0.5
23,C11U C29U C66U,0.603
24,C11U C29U G38A G48C C62G,≤ 0.5

row,Variant,yeast fitness
1,C11U C29U G48A,0.621
2,C11U C29U G50A C66A,≤ 0.5
3,C11U C29U G67A A70U,0.578
4,C11U C29U U47C G67A A70U,≤ 0.5
5,C11U C30A A65C,0.685
6,C11U C30A U47A,0.57
7,C11U C30A U47A C62A,0.591
8,C11U C30G A40G G50C G51C,≤ 0.5
9,C11U C30G A40U A45U C55G,0.604
10,C11U C30G A40U U54A,≤ 0.5
11,C11U C30G G56C,≤ 0.5
12,C11U C30G G58A,≤ 0.5
13,C11U C30U,0.748
14,C11U C30U A43G,≤ 0.5
15,C11U C30U A65U C66G,0.585
16,C11U C30U C34G,0.576
17,C11U C30U C46A,0.821
18,C11U C30U C55G,0.541
19,C11U C30U G38C A65G,0.506
20,C11U C30U G41C,≤ 0.5
21,C11U C31A,0.725
22,C11U C31A A42G,0.525
23,C11U C31A G51C,0.532
24,C11U C31G A37U G51C G58A,≤ 0.5

row,Variant,yeast fitness
1,C11U C31G A45C,≤ 0.5
2,C11U C31G A57U,0.533
3,C11U C31G A57U G67U,≤ 0.5
4,C11U C31G C33U A37C A65U,≤ 0.5
5,C11U C31G C34G A43U A69C,≤ 0.5
6,C11U C31G C46A,0.629
7,C11U C31G C46A U54C C61G,≤ 0.5
8,C11U C31G C46G,0.673
9,C11U C31G C46G C66U,0.564
10,C11U C31G C49G,0.696
11,C11U C31G C49G C62U G67C,≤ 0.5
12,C11U C31G C55U C61U A65G,≤ 0.5
13,C11U C31U,0.804
14,C11U C31U A37U A70U,≤ 0.5
15,C11U C31U A42C G44A A45U,≤ 0.5
16,C11U C31U A42G C62U A69C,≤ 0.5
17,C11U C31U C60A,≤ 0.5
18,C11U C31U C66U,0.742
19,C11U C31U G41A,0.714
20,C11U C31U G41U C49U,0.522
21,C11U C31U G51C,≤ 0.5
22,C11U C31U G58C,0.643
23,C11U C31U U47C,0.78
